Measured values from ChEMBL document CHEMBL1629485, “Lead identification of conformationally restricted β-lactam type combretastatin analogues: synthesis, antiproliferative activity and tubulin targeting effects” (Eur J Med Chem, 2010).

Key:
[1] = tested on: MDA-MB-231; test: Cell cycle arrest in estrogen receptor deficient human MDA-MB-231 cells assessed as accumulation at G2/M phase at 10 uM after 24 hrs using propidium iodide staining by flow cytometry relative to control; format: functional
Outline: (§1)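 MDA-MB-231 cells in DMEM with 10% FBS and 2 mM L-glutamine, seeded at 18 × 10⁴ cells/mL. Exposed to test agent at the stated final concentration, or to 1% (v/v) ethanol vehicle, for 24, 48 or 72 h. Harvested by scraping and centrifugation, then RNase A treatment and propidium iodide DNA staining for at least 30 min at 37 °C. 10,000 cells per sample read at 488 nm by flow cytometry; mean ± SD of three experiments.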

[2] = tested on: MDA-MB-231; test: Cell cycle arrest in estrogen receptor deficient human MDA-MB-231 cells assessed as accumulation at G2/M phase at 10 nM after 72 hrs using propidium iodide staining by flow cytometry relative to control; format: functional; outline: as §1
[3] = tested on: MDA-MB-231; test: Cell cycle arrest in estrogen receptor deficient human MDA-MB-231 cells assessed as accumulation at G2/M phase at 1 uM after 24 hrs using propidium iodide staining by flow cytometry relative to control; format: functional; outline: as §1
[4] = tested on: MCF7; test: Antiproliferative activity against human MCF7 cells expressing estrogen receptor after 72 hrs by MTT assay; format: functional, cell-based; conditions: MCF7, 72 h
[5] = tested on: MDA-MB-231; test: Cell cycle arrest in estrogen receptor deficient human MDA-MB-231 cells assessed as accumulation at sub-G1 phase at 1 uM after 72 hrs using propidium iodide staining by flow cytometry relative to control; format: functional; outline: as §1
[6] = tested on: MDA-MB-231; test: Cell cycle arrest in estrogen receptor deficient human MDA-MB-231 cells assessed as appearance of polyploidy at 10 uM after 24 hrs using propidium iodide staining by flow cytometry relative to control; format: functional; outline: as §1
[7] = tested on: MDA-MB-231; test: Cell cycle arrest in estrogen receptor deficient human MDA-MB-231 cells assessed as accumulation at G1 phase at 10 nM after 48 hrs using propidium iodide staining by flow cytometry relative to control; format: functional; outline: as §1
[8] = tested on: MDA-MB-231; test: Cell cycle arrest in estrogen receptor deficient human MDA-MB-231 cells assessed as accumulation at S phase at 1 uM after 24 hrs using propidium iodide staining by flow cytometry relative to control; format: functional; outline: as §1
[9] = tested on: MDA-MB-231; test: Cell cycle arrest in estrogen receptor deficient human MDA-MB-231 cells assessed as appearance of polyploidy at 10 uM after 48 hrs using propidium iodide staining by flow cytometry relative to control; format: functional
Outline: (§2)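 MDA-MB-231 cells seeded at 18 × 10⁴ cells/mL and exposed to 1% (v/v) ethanol vehicle or compound at final concentrations (10 nM, 100 nM, 10 µM at all times; 1 µM also at 24 and 72 h). Cells harvested after 24, 48 or 72 h and treated with RNase A and propidium iodide for at least 30 min at 37 °C. 10,000 cells read at 488 nm by flow cytometry. Percent cells per phase reported, including polyploid; mean ± SD of three experiments.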

[10] = tested on: MDA-MB-231; test: Cell cycle arrest in estrogen receptor deficient human MDA-MB-231 cells assessed as accumulation at S phase at 10 nM after 72 hrs using propidium iodide staining by flow cytometry relative to control; format: functional; outline: as §1
[11] = tested on: MDA-MB-231; test: Cell cycle arrest in estrogen receptor deficient human MDA-MB-231 cells assessed as appearance of polyploidy at 10 nM after 72 hrs using propidium iodide staining by flow cytometry relative to control; format: functional; outline: as §1
[12] = tested on: MDA-MB-231; test: Cell cycle arrest in estrogen receptor deficient human MDA-MB-231 cells assessed as accumulation at G1 phase at 10 uM after 72 hrs using propidium iodide staining by flow cytometry relative to control; format: functional; outline: as §1
[13] = tested on: MDA-MB-231; test: Cell cycle arrest in estrogen receptor deficient human MDA-MB-231 cells assessed as accumulation at G1 phase at 10 uM after 48 hrs using propidium iodide staining by flow cytometry relative to control; format: functional; outline: as §1
[14] = tested on: MDA-MB-231; test: Cell cycle arrest in estrogen receptor deficient human MDA-MB-231 cells assessed as accumulation at S phase at 1 uM after 72 hrs using propidium iodide staining by flow cytometry relative to control; format: functional; outline: as §1
[15] = tested on: MDA-MB-231; test: Cell cycle arrest in estrogen receptor deficient human MDA-MB-231 cells assessed as accumulation at G1 phase at 10 nM after 72 hrs using propidium iodide staining by flow cytometry relative to control; format: functional; outline: as §1
[16] = tested on: MDA-MB-231; test: Cell cycle arrest in estrogen receptor deficient human MDA-MB-231 cells assessed as accumulation at S phase at 10 nM after 48 hrs using propidium iodide staining by flow cytometry relative to control; format: functional; outline: as §1
[17] = tested on: MDA-MB-231; test: Cell cycle arrest in estrogen receptor deficient human MDA-MB-231 cells assessed as accumulation at G2/M phase at 10 uM after 72 hrs using propidium iodide staining by flow cytometry relative to control; format: functional; outline: as §1
[18] = tested on: MDA-MB-231; test: Cell cycle arrest in estrogen receptor deficient human MDA-MB-231 cells assessed as accumulation at G1 phase at 100 nM after 72 hrs using propidium iodide staining by flow cytometry relative to control; format: functional; outline: as §1
[19] = tested on: MDA-MB-231; test: Antiproliferative activity against estrogen receptor deficient human MDA-MB-231 cells after 72 hrs by MTT assay; format: functional, cell-based; conditions: MDA-MB-231, 72 h
Outline: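 MCF-7 grown in Eagle's MEM with 10% FBS, 2 mM L-glutamine, penicillin/streptomycin and 1% non-essential amino acids; MDA-MB-231 grown in DMEM with 10% FBS, 2 mM L-glutamine and penicillin/streptomycin. Seeded at 2.5 × 10⁴ cells/mL, 24 h at 37 °C. Ethanol-stock compound, 1 nM–100 μM, 72 h, ethanol 1% v/v vehicle. MTT at 1 mg/mL final, 2 h dark, 37 °C, DMSO solubilised. Viability vs untreated control. IC50 is mean of three experiments in triplicate.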

[20] = tested on: MDA-MB-231; test: Cell cycle arrest in estrogen receptor deficient human MDA-MB-231 cells assessed as accumulation at G2/M phase at 100 nM after 24 hrs using propidium iodide staining by flow cytometry relative to control; format: functional; outline: as §1
[21] = tested on: MDA-MB-231; test: Cell cycle arrest in estrogen receptor deficient human MDA-MB-231 cells assessed as accumulation at S phase at 10 uM after 24 hrs using propidium iodide staining by flow cytometry relative to control; format: functional; outline: as §1
[22] = tested on: MCF7; test: Cytotoxicity against human MCF7 cells expressing estrogen receptor assessed as LDH release at 10 uM; format: functional
Outline: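 After compound treatment, LDH was measured with a commercial LDH kit. Result is % cell lysis at 10 μM compound.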

[23] = tested on: MDA-MB-231; test: Cell cycle arrest in estrogen receptor deficient human MDA-MB-231 cells assessed as accumulation at sub-G1 phase at 100 nM after 48 hrs using propidium iodide staining by flow cytometry relative to control; format: functional; outline: as §1
[24] = tested on: MDA-MB-231; test: Cell cycle arrest in estrogen receptor deficient human MDA-MB-231 cells assessed as accumulation at S phase at 10 nM after 24 hrs using propidium iodide staining by flow cytometry relative to control; format: functional; outline: as §1
[25] = tested on: MDA-MB-231; test: Cell cycle arrest in estrogen receptor deficient human MDA-MB-231 cells assessed as appearance of polyploidy at 100 nM after 72 hrs using propidium iodide staining by flow cytometry relative to control; format: functional; outline: as §2
[26] = tested on: MDA-MB-231; test: Cell cycle arrest in estrogen receptor deficient human MDA-MB-231 cells assessed as accumulation at sub-G1 phase at 10 nM after 72 hrs using propidium iodide staining by flow cytometry relative to control; format: functional; outline: as §1
[27] = tested on: MDA-MB-231; test: Cell cycle arrest in estrogen receptor deficient human MDA-MB-231 cells assessed as accumulation at G1 phase at 100 nM after 24 hrs using propidium iodide staining by flow cytometry relative to control; format: functional; outline: as §1

`COc1ccc(C2CC(=O)N2c2cc(OC)c(OC)c(OC)c2)cc1O` (configuration not stated) showed an Activity [1] of 55.36%, an Activity [2] of 17.68% and an Activity [3] of 63.16%. The IC50 [4] was 17 nM, the Activity [5] was 50.53% and the Activity [6] was 3.85%. For the same molecule, the Activity [7] was 45.25%, the Activity [8] was 6.01% and the Activity [9] was 2.28%. For the same molecule, the Activity [10] was 9.08%, the Activity [11] was 3.55% and the Activity [12] was 17.14%. The Activity [13] was 14.44%, the Activity [14] was 7.76% and the Activity [15] was 48.24%. It also gave an Activity [16] of 13.36%, an Activity [17] of 21.81% and an Activity [18] of 13.9%. The IC50 [19] was 54 nM, the Activity [20] was 59.43% and the Activity [21] was 3.72%. The Activity [22] was 9%, the Activity [23] was 37.5% and the Activity [24] was 12.55%. It also gave an Activity [25] of 2.99%, an Activity [26] of 15.25% and an Activity [27] of 18.95%.
